The results in this text go back to ChEMBL document CHEMBL4715918, “Syntheses and evaluation of acridone-naphthalimide derivatives for regulating oncogene PDGFR-β expression” (Bioorg Med Chem, 2021).

Broadly, the IC50 is the point on the concentration scale where inhibition reaches its midpoint. Broadly, the Kd is a measure of binding affinity in units of concentration. A high value points to lower affinity. The ΔTm is the shift of the melting midpoint relative to a reference.

The subject of data set [1] is HEK293. The data set is described as follows: Cytotoxicity against HEK293 cells assessed as reduction in cell viability after 48 hrs by MTT assay. In kind it is cell-based. Particulars: Homo sapiens, HEK293, 48 h. In short, it runs like this: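 MTT assay: cells seeded at 5.0 × 10³/well, grown 12 h, then exposed to graded compound concentrations for 48 h at 37 °C/5% CO2. 2.5 mg/mL MTT was added for 4 h, formazan dissolved in DMSO, and absorbance read at 570 nm. Each dose in triplicate; IC50 from percent survival versus negative control.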
(In general: Tetrazolium assays rely on reduction of a dye to a coloured formazan, in cell work by metabolically active cells.)

The test system of data set [2] is MCF7. The data set is described as follows: Binding affinity to wild type PDGFRbeta promoter (unknown origin) in human MCF7 cells assessed as down regulation of PDGFRbeta expression at 1.25 to 20 uM after 12 hrs. Particulars: dose 1.25-20 µM.
Data set [3] concerns MCF7. The data set is described as follows: Antitumour activity against human MCF7 cells xenografted in nude BALB/c mouse assessed as tumour volume at 2.5 mg/kg, ip administered for 34 days (reference value: 1530 mm3). In kind it is functional. Particulars: time 34 day.
Data set [4] deals with MCF7. The data set is described as follows: Induction apoptosis in human MCF7 cells assessed as viable cells at 1.25 uM incubated for 24 hrs by Annexin-FTTC/PI staining based flow cytometric analysis (reference value: 99.7%). In kind it is functional. Particulars: read-out: Activity. For orientation: Flow cytometry measures light scatter and fluorescence of single cells or particles in a stream.

Data set [5] has as its system MCF7. The data set is described as follows: Inhibition of colony formation in human MCF7 cells after 7 days by crystal staining based assay. In kind it is functional, cell-based. Particulars: dose 0.3125-2.5 µM, time 7.0 day. In short, it runs like this:
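MCF-7 cells were seeded at 1,000/well and grown 24 h, then exposed 7 days to 2.5, 1.25, 0.625, 0.3125 μM compound or DMSO. Colonies were fixed in methanol, stained with crystal violet and imaged.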

The subject of data set [6] is MCF7. The data set is described as follows: Binding affinity to wild type PDGFRbeta promoter (unknown origin) in human MCF7 cells assessed as down regulation of PDGFRbeta mRNA expression at 1.25 to 20 uM after 12 hrs by RT-PCR analysis. In kind it is cell-based. Particulars: dose 1.25-20 µM.
Data set [7] relates to MCF7. The data set is described as follows: Induction of cell cycle arrest in human MCF7 cells assessed as accumulation at G2/M phase at 0.625 to 10 uM after 48 hrs by propidium iodide staining based flow cytometric analysis (reference value: 15.8%). In kind it is functional. Particulars: dose 0.625-10 µM. In outline:
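MCF-7 cells, 2 × 10^5/well, were pre-grown 12 h, then treated with 10, 5, 2.5, 1.25, 0.625 μM compound or DMSO. Cells were fixed in 75% ethanol at −20 °C overnight. Staining was 50 μg/mL PI with RNase A, 30 min at room temperature in the dark. Flow cytometry collected 10,000 events; phase distribution was determined.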

For data set [8], the system named is MCF7. The data set is described as follows: Induction apoptosis in human MCF7 cells assessed as early apoptotic cells at 2.5 uM incubated for 24 hrs by Annexin-FTTC/PI staining based flow cytometric analysis (reference value: 0.28%). In kind it is functional.
A short description of data set [9]: Binding affinity to 5'-biotin-d [GCGTCCACCCTCCCTGCCCCGCCGCCCCCCCITCTCCCAGC]-3' i-motif DNA (unknown origin) by surface plasmon resonance assay. In short, it runs like this:
(§1)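 SPR: biotinylated oligomers were captured on a neutravidin chip at ~1000 RU, with a blank reference cell. Running buffer was 20 mM MES pH 5.5, 100 mM KCl, 0.05% Tween-20 for the i-motif, or 50 mM Tris-HCl pH 7.4, 100 mM KCl for the G-quadruplex. Ligand was injected at 0–10 μM (six concentrations), with 200 s association and 300 s dissociation at 25 °C.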
For orientation: In SPR one partner is held on a chip, and binding of the other changes the refractive index at the surface.

In data set [10] the target is Quadruplex DNA. The data set is described as follows: Binding affinity to 5'-biotin-d [GCTGGGAGAAGGGGGGGCGGCGGGGCAGGGAGGGTGGACGC]-3' G4-quadruplex DNA (unknown origin) by surface plasmon resonance assay. In kind it is nucleic-acid assay. In outline: as §1
Data set [11] is described as follows: Toxicity in nude BALB/c mouse xenografted with human MCF7 cells assessed as reduction in body weight at 2.5 to 10 mg/kg, ip administered for 34 days. In kind it is organism-based. Particulars: in vivo, 816 h, dose 2.5-10 mg/kg, time 34 day. In short, it runs like this: (§2)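 Nude BALB/c females bearing subcutaneous MCF-7 xenografts were dosed ip once daily for 34 days at 2.5, 5.0 or 10 mg/kg, with saline vehicle (100 µL) as control. Body weight was recorded every 2 days. After euthanasia by cervical dislocation, heart, liver, spleen and kidney were removed and weighed.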

Data set [12] deals with MCF7. The data set is described as follows: Induction apoptosis in human MCF7 cells assessed as late apoptotic cells at 5 uM incubated for 24 hrs by Annexin-FTTC/PI staining based flow cytometric analysis (reference value: 0%). In kind it is functional.
Data set [13] can be described thus: Toxicity in nude BALB/c mouse xenografted with human MCF7 cells assessed as heart weight at 2.5 to 10 mg/kg, ip administered for 34 days. In kind it is organism-based. Particulars: in vivo, 816 h, dose 2.5-10 mg/kg, time 34 day. In outline: as §2
The subject of data set [14] is Quadruplex DNA. The data set is described as follows: Binding affinity to 5'-biotin-d [GCTGGGAGAAGGGGGGGCGGCGGGGCAGGGAGGGTGGACGC]-3' G4-quadruplex DNA (unknown origin) assessed as change in melting temperature at 10 uM by CD spectroscopy. In kind it is nucleic-acid assay. In outline:
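Oligomer 2 µM in Tris-HCl pH 7.4, annealed (95 °C for 5 min, slow cooling, 4 °C overnight). Ligand 10 µM. CD ellipticity followed at 263 nm over 25–95 °C; ΔTm taken against DNA alone.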

The subject of data set [15] is MCF7. The data set is described as follows: Induction apoptosis in human MCF7 cells assessed as late apoptotic cells at 2.5 uM incubated for 24 hrs by Annexin-FTTC/PI staining based flow cytometric analysis (reference value: 0%). In kind it is functional.
Data set [16] is described as follows: Binding affinity to FAM-labeled 5'-biotin-d[TATAGCTATA-HEG-TATAGCTATA]- 3' duplex DNA (unknown origin) by microscale thermophoresis assay. In short, it runs like this:
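Microscale thermophoresis with DNA held constant at 1 µM. Compound serially diluted 3:4 from 10 µM over 12 points. Samples run in standard glass capillaries with LED and laser power both at 20%. KD derived by fitting.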

In data set [17] the test system is MCF7. The data set is described as follows: Antitumour activity against human MCF7 cells xenografted in nude BALB/c mouse assessed as tumour growth inhibition at 2.5 mg/kg, ip administered for 34 days relative to control. In kind it is functional. Particulars: 816 h, time 34 day, read-out: TGI.
Data set [18] in a line: Binding affinity to 5'-FAM-GCGTCCACCCTCCCTGCCCCGCCGCCCCCCCTTCTCCCAGC-TAMRA-3' i-motif DNA (unknown origin) assessed as unfolding i-motif structure by measuring reduction in I585/I518 ratio by FRET assay. Particulars: dose 2-10 equiv. In outline:
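FRET probe: i-motif oligonucleotide dual-labelled with FAM donor and TAMRA acceptor, 10 µM in 30 mM BPES buffer with 1 mM EDTA, KCl, thermally annealed. Compound was added in equal volume at increasing concentrations. Emission was scanned 500–700 nm and corrected for the compound's own signal. Read-out was the I585/I518 ratio, with the titration run at pH 6.2.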

Data set [19] relates to MCF7. The data set is described as follows: Antitumour activity against human MCF7 cells xenografted in nude BALB/c mouse assessed as tumour growth inhibition at 10 mg/kg, ip administered for 34 days relative to control. In kind it is functional. Particulars: 816 h, time 34 day, read-out: TGI.

Each structure is given as a SMILES string.

Turning to `Cc1ccc2c(c1)c(=O)c1cc(C(=O)NCCCN(C)CCCN3C(=O)c4cccc5c(N6CCN(C)CC6)ccc(c45)C3=O)ccc1n2-c1ccc(C(=O)NCCCN(C)CCCN2C(=O)c3cccc4c(N5CCN(C)CC5)ccc(c34)C2=O)cc1`, the IC50 in [1] was over 50 µM. Besides, the Activity result is “Dose-dependent effect” in [2]; 985.1 mm3 in data set [3]; “Dose-dependent effect” in data set [6]; 31.5% in [7]; 26.1% in data set [8]; “Non-Toxic” in data set [11]. Besides, the Activity is 51.1% in [12], “Non-Toxic” in data set [13], 1.96% in [15] and “Dose-dependent effect” in [18]. The viability at 1.25 µM in data set [4] was 91.4%. In addition, the inhibition entry in [5] is “Dose-dependent effect”. In addition, the Kd in data set [9] came to 3.12 µM; in data set [10] it was 3.23 µM; in data set [16], 529 µM. Moreover, the ΔTm in [14] was over 20 °C. In data set [17], the inhibition in vivo at 2.5 mg/kg is 34.9%. Also, the inhibition in vivo at 10 mg/kg in data set [19] came out at 56.5%.
